From the array DNA melting data of Ke et al. (doi:10.1101/2024.01.08.574731)

What was measured:
[1] = folding enthalpy; higher = less favourable; fluorescence melt of hairpins on a sequencing array, two-state fit; settings: sodium 0.088 M
Summary of the method: (§1)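 Folding enthalpy and melting temperature come from bootstrapped two-state fits to Cy3 fluorescence of library hairpins carrying annealed Cy3 and quencher oligos on a sequenced MiSeq flow cell. Imaging was done in 50 mM Na-HEPES pH 8.0, 25 mM NaCl, stepping by 2.5 °C up to 60 °C, and signals were normalised to pre-quench Cy3 and to control constructs. Results of four replicates were combined by inverse variance, and fitted temperatures were raised by 9.35 °C to match UV melts.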

[2] = melting temperature; fluorescence melt of hairpins on a sequencing array, two-state fit, raised by 9.35 °C to match UV melts; settings: sodium 0.088 M
Summary of the method: as §1

Sequence | folding enthalpy [1] [kcal/mol] | Tm [2] [°C]
GATCAGTTACCTGATC ((((((....)))))) | -37 | 50.9
GATCAGTTCACTGATC ((((((....)))))) | -44.8 | 58.1
GATCAGTTCCTGATC ((((((...)))))) | -42.9 | 50.9
GATCAGTTGCCTGATC ((((((....)))))) | -41.1 | 51.4
GATCAGTTGGCTGATC ((((((....)))))) | -43 | 54.3
GATCAGTTGTCTGATC ((((((....)))))) | -39.2 | 50.5
GATCATAAATATGATC ((((((....)))))) | -41.4 | 45.2
GATCATAACAATGATC ((((((....)))))) | -32.1 | 47
GATCATAATCATGATC ((((((....)))))) | -32.1 | 46.2
GATCATAGAAATGATC ((((((....)))))) | -29.4 | 41.7
GATCATAGAATGATC ((((((...)))))) | -36 | 48
GATCATAGATATGATC ((((((....)))))) | -33.6 | 47.3
GATCATAGCAATGATC ((((((....)))))) | -40.3 | 47.4
GATCATAGCCATGATC ((((((....)))))) | -44.5 | 47.5
GATCATAGTAATGATC ((((((....)))))) | -37.2 | 47.3
GATCATAGTCATGATC ((((((....)))))) | -32.9 | 47.2
GATCATATACATGATC ((((((....)))))) | -32.9 | 48.1
GATCATATTAATGATC ((((((....)))))) | -34.1 | 47.9
GATCATATTCATGATC ((((((....)))))) | -37.3 | 47.8
GATCATCACCATGATC ((((((....)))))) | -36.1 | 46.8
GATCATCATCATGATC ((((((....)))))) | -34.8 | 45
GATCATCCCCATGATC ((((((....)))))) | -34.9 | 46.2
GATCATCCTATGATC ((((((...)))))) | -33.1 | 48.3
GATCATCGACATGATC ((((((....)))))) | -30.4 | 44.8

Sequence | folding enthalpy [1] [kcal/mol] | Tm [2] [°C]
GATCATCGGTATGATC ((((((....)))))) | -34.2 | 46.5
GATCATCGTCATGATC ((((((....)))))) | -32.4 | 45.4
GATCATCTAAATGATC ((((((....)))))) | -35.9 | 47.4
GATCATCTGGATGATC ((((((....)))))) | -44.9 | 53
GATCATCTTAATGATC ((((((....)))))) | -36.5 | 49
GATCATCTTATGATC ((((((...)))))) | -34.7 | 49.8
GATCATCTTTATGATC ((((((....)))))) | -32.3 | 47.9
GATCATGACTATGATC ((((((....)))))) | -48.6 | 54.2
GATCATGAGCATGATC ((((((....)))))) | -36.8 | 48
GATCATGATAATGATC ((((((....)))))) | -48.7 | 55.4
GATCATGCCAATGATC ((((((....)))))) | -45.4 | 58.5
GATCATGCGATGATC ((((((...)))))) | -31.9 | 46.9
GATCATGCTTATGATC ((((((....)))))) | -35.9 | 48
GATCATGGAAACGTGATC (((((.(....).))))) | -31.7 | 46.5
GATCATGGAAATGATC ((((((....)))))) | -36 | 52.4
GATCATGGCGATGATC ((((((....)))))) | -49.1 | 51.5
GATCATGGGCATGATC ((((((....)))))) | -38 | 49.6
GATCATGTACATGATC ((((((....)))))) | -40.7 | 56.5
GATCATGTGGATGATC ((((((....)))))) | -35.2 | 47.3
GATCATGTTGATGATC ((((((....)))))) | -41.2 | 48.4
GATCATTCTATGATC ((((((...)))))) | -33.7 | 50.7
GATCATTGAAATGATC ((((((....)))))) | -36.8 | 46
GATCATTGAGATGATC ((((((....)))))) | -39.4 | 49.8
GATCATTGCATGATC ((((((...)))))) | -34 | 50.4

Sequence | folding enthalpy [1] [kcal/mol] | Tm [2] [°C]
GATCATTGGAATGATC ((((((....)))))) | -36.1 | 46.5
GATCATTGTCATGATC ((((((....)))))) | -31.7 | 46.2
GATCATTTATATGATC ((((((....)))))) | -35.6 | 48.4
GATCATTTCATGATC ((((((...)))))) | -40.6 | 51.8
GATCATTTCCATGATC ((((((....)))))) | -40.5 | 46.1
GATCATTTGATGATC ((((((...)))))) | -38.2 | 46.6
GATCCAAAACTGGATC ((((((....)))))) | -31.6 | 45.6
GATCCAAAAGTGGATC ((((((....)))))) | -27.5 | 43.9
GATCCAAAATTGGATC ((((((....)))))) | -35.8 | 48.1
GATCCAAAGATGGATC ((((((....)))))) | -26.4 | 44.5
GATCCAAATTGGATC ((((((...)))))) | -31.8 | 48.3
GATCCAACAATGGATC ((((((....)))))) | -32.7 | 47.1
GATCCAACGCTGGATC ((((((....)))))) | -38.3 | 49.1
GATCCAACGTGGATC ((((((...)))))) | -31.9 | 49.2
GATCCAAGAATGGATC ((((((....)))))) | -30.2 | 46.7
GATCCAAGACTGGATC ((((((....)))))) | -28.2 | 47.4
GATCCAAGCGTGGATC ((((((....)))))) | -35.7 | 50.6
GATCCAAGGCTGGATC ((((((....)))))) | -35.5 | 48.9
GATCCAAGTCTGGATC ((((((....)))))) | -41.8 | 49
GATCCAATCCTGGATC ((((((....)))))) | -37.7 | 49.2
GATCCAATCTTGGATC ((((((....)))))) | -33 | 54.3
GATCCAATGATGGATC ((((((....)))))) | -29.3 | 47.6
GATCCAATGTGGATC ((((((...)))))) | -32.5 | 50.8
GATCCAATTCTGGATC ((((((....)))))) | -39.7 | 49.5

Sequence | folding enthalpy [1] [kcal/mol] | Tm [2] [°C]
GATCCAATTTGGATC ((((((...)))))) | -39.8 | 51.1
GATCCAATTTTGGATC ((((((....)))))) | -40.2 | 54
GATCCACACGTGGATC ((((((....)))))) | -35.1 | 59
GATCCACACTTGGATC ((((((....)))))) | -41.1 | 52.1
GATCCACATTGGATC ((((((...)))))) | -25.2 | 52.2
GATCCACCAGTGGATC ((((((....)))))) | -50.8 | 56.1
GATCCACCTTGGATC ((((((...)))))) | -31.7 | 51.2
GATCCACGATGGATC ((((((...)))))) | -27 | 48.6
GATCCACGATTGGATC ((((((....)))))) | -37 | 48
GATCCACGCATGGATC ((((((....)))))) | -32.1 | 52.8
GATCCACGGATGGATC ((((((....)))))) | -32.4 | 48.6
GATCCACGTTGGATC ((((((...)))))) | -29.7 | 50.6
GATCCACTCTTGGATC ((((((....)))))) | -35.1 | 51
GATCCACTGCTGGATC ((((((....)))))) | -41.4 | 50.4
GATCCACTGGTGGATC ((((((....)))))) | -39.4 | 59.1
GATCCACTTATGGATC ((((((....)))))) | -42.9 | 50.8
GATCCACTTCTGGATC ((((((....)))))) | -34.8 | 50.2
GATCCACTTTGGATC ((((((...)))))) | -33.3 | 53.1
GATCCAGACATGGATC ((((((....)))))) | -39.9 | 58
GATCCAGACGTGGATC ((((((....)))))) | -45.1 | 53.2
GATCCAGAGATGGATC ((((((....)))))) | -34.5 | 52.3
GATCCAGATTTGGATC ((((((....)))))) | -30 | 50.4
GATCCAGCATTGGATC ((((((....)))))) | -44.4 | 56
GATCCAGCGCTGGATC ((((((....)))))) | -54.5 | 60.1
